The EternaBench riboswitch data

Test system: MS2 coat protein
Experiment: apparent Kd, MS2 coat protein; higher = weaker binding; RNA-MaP array; FMN 200 µM where present
Procedure, shortened: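 In 100 mM Tris-HCl pH 7.5, 80 mM KCl, 4 mM MgCl2, BSA, DTT, yeast tRNA and Tween-20, SNAP-549-labelled MS2 coat protein was titrated from 0.7 or 1.5 nM, doubling to 3 µM, over designs transcribed by stalled E. coli RNA polymerase on Illumina sequencing-chip clusters. This was done first without ligand, then with ligand held constant. After green signal was normalised to red-channel RNA signal and control-cluster median Fmax, the apparent Kd was taken as the median of filtered per-cluster binding-curve fits.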

[1] = designed as: OFF switch for flavin mononucleotide, no ligand
[2] = ligand present: flavin mononucleotide, designed as: OFF switch for flavin mononucleotide
[3] = designed as: ON switch for flavin mononucleotide, no ligand
[4] = ligand present: flavin mononucleotide, designed as: ON switch for flavin mononucleotide

Sequence	apparent Kd [1] [nM]	apparent Kd [2] [nM]	apparent Kd [3] [nM]	apparent Kd [4] [nM]
UGUUGUUCAGGAUAUGGUGUGUUAUACAUGAGGAUCACCCAUGUGGGUCCUGGUUUGGCGUCAGAAGGGAAUGUUG	539	396		
CCUAUGUGAGGAUAUGUCUGGUCUUCUUUUGUUUUUUACAGACAGAAGGCACAUGAGGAUCACCCAUGUCAGAC	16.8	24.4		
GGGUUUGGAGGAUAUACAAUCCCGGGCCGAAAGGUUUGGGUACAUGAGGAUCACCCAUGUAGAAGGCCGGGCCC	19.2	27.3		
UUACUCAUGUAAGGAUAUGCAGCCGUUUCGGUUGCAGAAGGUACUAUAAUACAUGAGGAUCACCCAUGUCUUUUUAAUUUUUAC			67.9	31.2
GCGGUCAACGUAGGAUAUCUUCAGCCACAGCACAUUGCUGUACAUGAGGAUCACCCAUGUCCUGGAGAGAAGGACGGACGGCAG			179	35.3
AGGUAAGACUUAAUUGUGCUGGUGAGAAGGCAAAUGGUUGUGAUUAACAUGAGGAUCACCCAUGUUGAGGAUAUCAUCGGUAUC		62.9		
ACAAAUCGAGGAUAUACAUGAGGAUCACCCAUGUGGAGUCCACUGCGCGGUUCUCAGCGUAGAAGGCGAAAACA	46.3	89.8		
GCGACGAAAGUCGAACGAUGUAGCAGAAGGACAUGAGGAUCACCCAUGUCAGCUGUAACAGCCAUGUAGGAUAUGCUACAUCGU	4.18	5.27		
CUCGAGUUAGGAUAUCGAACGUAACAAGCGGGAACUCCCGCCGAGAAGGAACAUGAGGAUCACCCAUGUGAAAA	23.2	22.2		
AGUGCCCGAGCAGGAUAUCAAUGGUGGUCUGUACGCUGUAAAUUCAACAUGAGGAUCACCCAUGUUGAGAAGGGUUACGGCGCA	8.86	23.9		
CAAAUUAGCGAGAAGGAGCGCCCGUAGGUACAUGAGGAUCACCCAUGUCCUUUGUGCUCUACGCGCUAGGAUAUCGAUAAACAG	12.8	99.4		
GUAGCAUACCGAGGAUAUUCAUAUAAUACAUGAGGAUCACCCAUGUUAUAUAGGCGAAAGCCUUGGGAGAAGGCGGAAUGCUAC				10.8
UGGAUGUGGGUUCCACAUGAGGAUCACCCAUGUACCGAUGAGAGAAGGCACUCUAGUACCUAGAGUGAGGAUAUCUACAUUCAA	4.32	9.75		
CAAGGUACCCAAGGAUAUCCUCACAUGAGGAUCACCCAUGUGUCAGCAAAAGGAGAAGGUGGGUGAAGCUGUCUGCACGCCAAG			53.3	4.53
ACAGAGGCUGACAUGAGGAUCACCCAUGUUAGAUUGUUAUGUCAGGAUAUUAUCUGGCAACCAGAUAAGAAGGGACCCUCUGUG			31.2	8.45
UUGUUAUGUGUAGGAUAUGCAUAUUAUUAUUAUGCAGAAGGACAUGAGGAUCACCCAUGUGUAUUAUUAUUAUAUAUUAUAUAU	23.9	35.9		
UCGCGGGUGCAGAAGGGAUAGGCCUAUUUUCGUGGUGUCCAAACUUAACAUGAGGAUCACCCAUGUCAGGAUAUGCCCACGCGA	29.5	52.7		
AAAAGCCAAGGAUAUACAUGAGGAUCACCCAUGUAAGAAAUGGGCGCUACCGUUCCGUGUAGAAGGUGGGAAAA	28.6	65		
AACAGUACAGGAUAUACAUGAGGAUCACCCAUGUGAGAAUUAAGUGGCGAACCACAAAGUAGAAGGGUACUGGA	59.6	197		
GUAGCAUACCGAGGAUAUUCAUCCGGAAACGGACAUGAGGAUCACCCAUGUGCAGAAAACUGCUGGGAGAAGGCGGAAUGCUAC			89.7	16.9
AAUAUGAGCUGGUUUAAAUCCGAAACAUGAGGAUCACCCAUGUAGGAUAUCAGCACGAUAAGUGCUGAGAAGGACAUCCAGCUC	15.6	15		
CACACAUGUGGAGGAUAUGUAGUUAACAUAAGCGCAGAAGGCCACAUGAGGAUCACCCAUGUCCGGCAUUAGCCGAUGUUGAUC	108	397		
GGUCGUCAGAUUAACAUGAGGAUCACCCAUGUCUUUUGACAUGAGGAUAUGGAUCCUAAUUGGAUCCAGAAGGCAUGGACGACC			1170	104
UAUAUGUCAGGAUAUCGAUUGGAAUGGAAUUCGGUUCUGGUUGAGAAGGGACAUGAGGAUCACCCAUGUUUUUC	27.6	84.4		
UUUUACAUAGGAUAUAGUUGCUUUUACAUGAGGAUCACCCAUGUCUCUCCUCUCUCUCUUCUAGAAGGAUGUUUCU	54.7	46.5		
UACGUACAGAAGAACGCCGGGUCCAGAAGGGACAUGAGGAUCACCCAUGUACCGUUGAUUGCUUGUCAGGAUAUGGACCCGGCC	6.32	21.8		
AUGGACGCAGGAUAUACAUGAGGAUCACCCAUGUUAGGGUUGUGAGUAGGAAGGGAAGGUAGAAGGGCGAGAGU	120	141		
ACAUGAGGAUCACCCAUGUUUUCAUGGAUUAUUAUUCUUUGAUAGGAUAUGUUAGUUAAGUAUUUACAGAAGGAUCAUUACCAA	22.6	16.1		

Sequence	apparent Kd [1] [nM]	apparent Kd [2] [nM]	apparent Kd [3] [nM]	apparent Kd [4] [nM]
UAUUUUAACUAAGGAUAUCUAUAUUAUGUUGAAACAUGAGGAUCACCCAUGUUCAUGAUAUUAUAGGAGAAGGUAGAUGAAUAA			6.59	5.44
CGAUAUAUGAAGGGCGAAAGCCCACAUGAGGAUCACCCAUGUAGAAGGCGAGCCGCAACGCGGCUCGAGGAUAUAUAGUAUACA	7.24	8.52		
GCGUUUGUAUCACAUGUAUUACAUGAGGAUCACCCAUGUUACUAGGAUAUGUAUUAGUAUUUUCAACAGAAGGAGUAAGAACGC	18.8	23.5		
GCCUCACAUGAGGAUCACCCAUGUCAGGAUAUAGGAGAUGGCAGAAAUCCUACCAUCGCUAGAAGGGACUGGCA	43.4	76.4		
GUGCACACUCGAGGAUAUCGGAGAGUACUCCUUCGAGAAGGCGAUUCGUGCCGUGUUAUUCUGGACAUGAGGAUCACCCAUGUG			125	39.9
UGAUCUUACAUGAGGAUCACCCAUGUAGGCCAGUAACUAACCAGAAGGCACGUAGAGUAAAACAGUGAGGAUAUGGAUGACAUA			11.7	6.32
AAGAUGCGGGUAGGAUAUGGAGAGAAAGAAAGACCAGAAGGAUUGGUCACACAACAUGAGGAUCACCCAUGUGUGUGUUGCGAA	14.1	11.9		
GGAUAGGACAGAGGAUAUACGUGCGAGAGAUACUAGCAAAAUUUCCUCACAUGAGGAUCACCCAUGUAGAAGGCUGUCCUAUCG	162	195		
UAUUGACAAGGAUAUUUGCGUAGUAACAUGAGGAUCACCCAUGUGAUACUAUGGAGCUCGAAAGAAGGUGUGCGAG	20.5	22.8		
AUAAACCUAGGAUAUACAUGAGGAUCACCCAUGUAAGGGCAAUGCCCAUGCUCCUCAUGUAGAAGGAGGAGCAG	21.8	25.5		
UCCUGAUCGAGAGGUAGGAGUGGUAGAAGGCGACCGGUGCCAGAUGACAUGAGGAUCACCCAUGUCGAGGAUAUACCACAGAAU	7.03	12.3		
AAUUUAAUACAUGAGGAUCACCCAUGUAAAUUAAUUAAGAUCUAGGAUAUCAGCUCGAUUAGAGCUGAGAAGGAGAUCACAUGU			16.6	13.2
UCCUUGUCCUGAGGAUAUCCGCGGUUCCCAAAAGGAGAAGGCAGGACAUGAGGAUCACCCAUGUACCGAGAAAACGUGCAGAGU	12.7	105		
GGAGGACAUGAGGAUCACCCAUGUGGAUGGGCGCUAGGAUAUGCGAGAGGAGGGAGUGGAGCAGAAGGAGUGGGUU			65.6	57.5
AUGAUGUCAGGAUAUCGUUGGCUCACUUGUGUGUGCCAGUUCGAGAAGGGACAUGAGGAUCACCCAUGUUUUUA	45	252		
UGUAUACAUGAGGAUCACCCAUGUAAGGAUAUGCUUUAUUAUUAUUAUUAUUAUUGUUGCAGAAGGUACAUUGU	28.9	32.1		
AGUCGGAGCAGAGGAUAUAUACAUGAGGAUCACCCAUGUAAAGAUCAAAGCUGGAAACAGCAAGUAUAGAAGGCUGCUCCGACA	90.5	271		
UAGUGCGUUAGAGGAUAUUCUAAAAUAAAAUAAAAGACAUGAGGAUCACCCAUGUAUGUACAUGGGAAGAAGGCUGAUGUGCUA			438	51.4
CGUUUUCACAUUUUAGUGUUUUAUACAGAAGGCCAUACACAUGAGGAUCACCCAUGUCAGGAAUUGGAGGAUAUGUUAUUGACG			5.92	4.85
UGGGUUGUUGUGAGGAUAUACUGUUUGUUUUGUUUGUAGAAGGUACAUGAGGAUCACCCAUGUUGGUUGUGGUU	262	228		
GGGUACAUCGGAGGAUAUCAUGUAUAUACAUGAGGAUCACCCAUGUCGUACGAGAGUACGGAGAUUGAGAAGGCCGAUGUACCG			39.4	14.4
AGAUGGUAUAUAGGAUAUCAUGUGCAAACAUGAGGAUCACCCAUGUAGAAACGUCAGUUUAAUAAUGAGAAGGAUAUACCAUCU			31.9	11.5
GGGUACAUCGGAGGAUAUCAUGUAAAUACAUGAGGAUCACCCAUGUCGAUGGAGACAUCGGAGAUUGAGAAGGCAGAUGUACCG			333	18.1
GAACCACAUGAGGAUCACCCAUGUCUAAGAAAUUAAGGAUAUGCACAAAAGGAAAUAACUGCAGAAGGUAAACGAA			33.4	27.4
GGGUUUGGAGGAUAUACAUGAGGAUCACCCAUGUAGGGCCCGGGUAUUCCCGGGCCCUGUAGAAGGCCGGGCCC	14.1	16.5		
AUACUGAGCGUAAGUUACCUGAACAUGAGGAUCACCCAUGUGGAGGAUAUUGACCUAGCAAAGCUCGAGAAGGCCACUGGGAUG	24.8	19.1		
CGCAACAUGAGGAUCACCCAUGUUCGCGGGCAAUUUUAGUGCAGAAGGGACAACGAAACGUAGGGUCAGGAUAUGCAUGUGCGC			5.26	5.17
